Here are results for two compounds from publication PMC6745243 (Bioorganic & medicinal chemistry letters, 2019).

The conditions of data set [1]: Mouse; ref Ghoshal, et al. Mol Metab. 2016; cited from earlier work.
For data set [2] the following is noted: Human; ref Ghoshal, et al. Mol Metab. 2016; cited from earlier work.
The nature of data set [3]: Aqueous solubility. Format: physicochemical.
Data set [4] deals with IP6K family. Particulars: cited from earlier work.
The subject of data set [5] is 58 kinases (diversity panel). Nature of the data set: Off-target kinase diversity panel at Eurofins. Format: biochemical. Particulars: 10μM, 58 kinases tested. A digest of the protocol:
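Kinase panel included metabolically important enzymes, among them GSK3β, AKT, mTOR and PI3K.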

The target of data set [6] is T1, IP6K3 (Homo sapiens, UniProt Q96PC2).
T1 sequence (Q96PC2 1-410): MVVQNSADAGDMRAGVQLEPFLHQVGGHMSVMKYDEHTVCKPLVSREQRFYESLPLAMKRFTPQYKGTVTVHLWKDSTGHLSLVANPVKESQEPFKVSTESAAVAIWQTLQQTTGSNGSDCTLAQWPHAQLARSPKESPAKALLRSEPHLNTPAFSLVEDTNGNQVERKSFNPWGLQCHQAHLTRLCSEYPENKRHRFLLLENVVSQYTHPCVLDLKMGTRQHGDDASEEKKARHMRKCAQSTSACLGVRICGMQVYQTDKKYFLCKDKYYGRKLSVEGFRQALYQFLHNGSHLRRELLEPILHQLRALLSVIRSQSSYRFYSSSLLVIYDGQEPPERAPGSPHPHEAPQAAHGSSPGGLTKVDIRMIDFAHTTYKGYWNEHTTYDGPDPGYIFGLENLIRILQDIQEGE
The data set is described as follows: ADP-Glo Max assay, purified IP6K3. The note with it: IP6K3 over IP6K1. Format: biochemical. For orientation: ADP-Glo turns the ADP formed in a reaction into a luminescent signal.

For data set [7], the target named is T2, IP6K2 (Homo sapiens, UniProt Q9UHH9).
T2 sequence (Q9UHH9 1-426): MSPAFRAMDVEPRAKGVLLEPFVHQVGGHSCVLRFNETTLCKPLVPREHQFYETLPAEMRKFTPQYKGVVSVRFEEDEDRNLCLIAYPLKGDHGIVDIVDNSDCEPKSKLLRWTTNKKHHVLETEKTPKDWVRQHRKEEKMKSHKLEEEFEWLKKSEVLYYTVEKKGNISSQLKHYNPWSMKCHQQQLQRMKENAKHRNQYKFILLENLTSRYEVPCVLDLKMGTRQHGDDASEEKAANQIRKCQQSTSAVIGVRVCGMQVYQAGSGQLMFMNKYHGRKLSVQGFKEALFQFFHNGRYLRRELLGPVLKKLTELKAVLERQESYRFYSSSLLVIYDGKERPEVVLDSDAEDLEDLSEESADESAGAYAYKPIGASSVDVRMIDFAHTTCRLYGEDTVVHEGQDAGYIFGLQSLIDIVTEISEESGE
The data set is described as follows: ADP-Glo Max assay, purified IP6K2. The note with it: IP6K2 over IP6K1. In kind it is biochemical.

“And” between values parts separate entries of the source, which are not always exact repeats. Identical values can stand only once. Like-named read-outs stand apart in the source and are kept apart here.

`O=[N+]([O-])c1ccc(CNc2nc(NCc3cccc(C(F)(F)F)c3)nc3[nH]cnc23)cc1` [Compound 1, N2-(m-trifluorobenzyl)-N6-(p-nitrobenzyl) purine]: the “Microsome stability (t1/2)” value in data set [1] is “Mouse 9 min ^**”; in data set [2], “Human 32 min ^**”. Moreover, the results for the Solubility result in data set [3] (2% DMSO) and in data set [3] (aqueous buffers) were “Mostly insoluble in 2% DMSO” and “sparingly soluble”, respectively. Further, the IP6K selectivity result in data set [4] (between IP6K isoforms, ref Padmanabhan, et al. J Biol Chem 2009) is on record as “Not selective ^*”. Besides, the “Potency against the IP6K family” value in data set [4] is “low micromolar potency”.

Consider `COc1ccc2c(CCNc3nc(NCc4ccc(=O)[nH]c4)c4nc[nH]c4n3)c[nH]c2c1` [Compound 24], for which, in data set [5], the “Number of kinases not significantly inhibited (inactive)” value came out at 54 kinases. Besides, the “Number of kinases potently inhibited” value in data set [5] (3 of RAF/MAPK pathway and casein kinase γ) came to 4 kinases. In addition, the “Selectivity (Ki/Ki IP6K1)” value was roughly 50 fold in data set [6]; ~ 25 fold and 25 fold in data set [7].
